Activity calls are given as the source filed them. The calls are words filed in the database; no cut-off is given here.
Key:
Bos taurus [1] = species on record: Bos taurus; test: Inhibition of calf thymus DNA topoisomerase 1-mediated relaxation of supercoiled pBR322 plasmid DNA at 1 ug/ml by agarose gel electrophoresis
How it was run: (§1)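 Reaction contained 1 unit calf thymus topo I and supercoiled pBR322 in 35 mM Tris-HCl pH 8.0, 72 mM KCl, 5 mM MgCl2, 5 mM DTT, 5 mM spermidine and 0.1% BSA, with or without compound, at 37 °C. Products were run on 1% agarose in TBE at 5 V/cm, stained with ethidium bromide and photographed under UV. Supercoiled and relaxed bands were quantified from gel images.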

MCF7 = test: Cytotoxicity against human MCF7 cells after 72 hrs by MTT assay; type: functional, cell-based; settings: MCF7, 72 h
How it was run: (§2)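 Cells seeded at 5000/well and left to attach overnight, then given fresh medium containing compound over […] and incubated 72 h. Viability read by MTT: 4 h contact, crystals dissolved in DMSO over 60 min of shaking, absorbance at 545 nm. Untreated wells served as controls; DMSO at most 0.3%. Two plates with at least five parallel wells each; IC50 from fitted dose–response curves.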

Bos taurus [2] = species on record: Bos taurus; test: Inhibition of calf thymus DNA topoisomerase 1-mediated relaxation of supercoiled pBR322 plasmid DNA by agarose gel electrophoresis; how it was run: as §1
HeLa = test: Cytotoxicity against human HeLa cells after 72 hrs by MTT assay; type: functional, cell-based; how it was run: as §2
A-431 = test: Cytotoxicity against human A431 cells after 72 hrs by MTT assay; type: functional, cell-based; settings: A-431, 72 h; how it was run: as §2

Structure (SMILES)	inhibition (Bos taurus [1])	inhibition (Bos taurus [2])	IC50 (MCF7)	IC50 (HeLa)	IC50 (A-431)
Oc1ccccc1-c1nc2ccccc2[nH]1	95.4%	Dose-dependent effect	16 µM	26.4 µM	> 30 µM
Clc1ccc2[nH]c(-c3ccccc3OCCN3CCCC3)nc2c1	inactive	Dose-dependent effect	–	–	–
COc1cccc2c1C(=O)c1c(O)c3c(c(O)c1C2=O)C[C@@](O)(C(=O)CO)C[C@@H]3O[C@H]1C[C@H](N)[C@H](O)[C@H](C)O1 [DOXORUBICIN]	–	–	0.31 µM	0.16 µM	0.19 µM
c1ccc(-c2nc3ccccc3[nH]2)c(OCCN2CCCCC2)c1	inactive	Dose-dependent effect	–	–	–
Clc1ccc2[nH]c(-c3ccccc3OCCN3CCOCC3)nc2c1	inactive	Dose-dependent effect	–	–	–
Clc1ccc2[nH]c(-c3ccccc3OCCN3CCCCC3)nc2c1	inactive	Dose-dependent effect	–	–	–

Continued, in another order:

inhibition (Bos taurus [1])	inhibition (Bos taurus [2])	Structure (SMILES)	IC50 (MCF7)	IC50 (HeLa)	IC50 (A-431)
90.2%	Dose-dependent effect	c1ccc(-c2nc3ccccc3[nH]2)c(OCCN2CCCC2)c1	> 30 µM	19.8 µM	> 30 µM
inactive	Dose-dependent effect	c1ccc(-c2nc3ccccc3[nH]2)c(OCCN2CCOCC2)c1	–	–	–
99%	Dose-dependent effect	Oc1ccccc1-c1nc2cc(Cl)ccc2[nH]1	6.94 µM	6.04 µM	6.16 µM
inactive	Dose-dependent effect	CCN(CC)CCOc1ccccc1-c1nc2cc(Cl)ccc2[nH]1	–	–	–

From ChEMBL document CHEMBL1158342, “Synthesis and biological activity evaluation of 1H-benzimidazoles via mammalian DNA topoisomerase I and cytostaticity assays” (Eur J Med Chem, 2009)
